Data as given in ChEMBL document CHEMBL1212801, “Inhibitor resistance in the KPC-2 beta-lactamase, a preeminent property of this class A beta-lactamase” (Antimicrob Agents Chemother, 2010).
Converted amounts (≈) assume the structure as drawn. The source made the active and inactive calls. The rule behind the calls is not given here.

Key:
[1] = system: Escherichia coli str. K-12 substr. DH10B; assay: Inhibition of Escherichia coli DH10B beta-lactamase KPC-2 assessed as residual activity at 25 to 200 uM after 24 hrs by diode array spectrophotometry
[2] = system: Escherichia coli str. K-12 substr. DH10B; assay: Km for Escherichia coli DH10B beta-lactamase KPC-2
[3] = system: Escherichia coli str. K-12 substr. DH10B; assay: Ratio of Kinact to Km for Escherichia coli DH10B beta-lactamase KPC-2
[4] = system: Escherichia coli str. K-12 substr. DH10B; assay: Ratio of Kcat to Kinact for Escherichia coli DH10B beta-lactamase KPC-2
[5] = system: Escherichia coli str. K-12 substr. DH10B; assay: Inhibition of Escherichia coli DH10B beta-lactamase KPC-2 assessed as residual activity at 25 to 200 uM after 24 hrs by diode array spectrophotometry; values are per cent of control
[6] = system: Escherichia coli str. K-12 substr. DH10B; assay: Inhibition of Escherichia coli DH10B beta-lactamase KPC-2 at 0.025 mM by UVD spectroscopy
[7] = system: Escherichia coli str. K-12 substr. DH10B; assay: Inhibition of Escherichia coli DH10B beta-lactamase KPC-2 assessed as residual activity at 25 to 200 uM after 72 hrs by diode array spectrophotometry
Escherichia coli [8] = assay: Antimicrobial activity against Escherichia coli DH10B by CLSI method; details: K-12 DH10B
Escherichia coli [9] = assay: Antimicrobial activity against Escherichia coli DH10B harboring beta lactamase KPC-2 by CLSI method; details: K-12 DH10B
Klebsiella pneumoniae = assay: Antimicrobial activity against Klebsiella pneumoniae 1534 harboring beta lactamase KPC-2 by CLSI method; format: functional
How it was run: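 […] agar dilution MICs per CLSI, using a Steers replicator spotting 10^4 CFU per spot. For clavulanic acid and sulbactam, ampicillin was fixed at 50 mg/liter while inhibitor was increased. Piperacillin-tazobactam was tested at 8:1. Test inhibitors were held at 4 mg/liter while piperacillin, imipenem or cefotaxime was increased.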

[10] = system: Escherichia coli str. K-12 substr. DH10B; assay: Ratio of Kcat to Km for Escherichia coli DH10B beta-lactamase KPC-2
How it was run: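 Steady-state assay on a diode array spectrophotometer with 10 nM purified KPC-2 and substrates at 5–200 μM, in 10 mM PBS pH 7.4 at room temperature. Spontaneous imipenem hydrolysis was subtracted. Vmax and Km came from a nonlinear least-squares Michaelis-Menten fit.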

[11] = (§1) Activity at Escherichia coli DH10B beta-lactamase KPC-2 by diode array spectrophotometry; set-up: species or system Escherichia coli str. K-12 substr. DH10B
[12] = system: Escherichia coli str. K-12 substr. DH10B; assay: as §1

SMILES	Km [2]	kinact/Km [3]	kcat/kinact [4]	MIC (Escherichia coli [8])	MIC (Escherichia coli [9])	MIC (Klebsiella pneumoniae)	kcat/Km [10]	Ki [11]	kcat [12]	also measured
CC1(C)[C@H](C(=O)O)N2C(=O)C[C@H]2S1(=O)=O	135 µM	1200 M⁻¹ s⁻¹	1000	–	–	–	–	–	–	Activity [1]: 50%
C[C@]1(Cn2ccnn2)[C@H](C(=O)O)N2C(=O)C[C@H]2S1(=O)=O	78.5 µM	2500 M⁻¹ s⁻¹	500	–	–	–	–	–	–	Activity [1]: 50%
O=C(O)C1=CSC2/C(=C\c3cc4n(n3)CSC4)C(=O)N12 (stereo not given)	0.06 µM	180000 M⁻¹ s⁻¹	250	–	–	–	–	–	–	residual activity [5]: 20%; inhibition [6]: Active
O=C(O)[C@H]1/C(=C/CO)O[C@@H]2CC(=O)N21	8.4 µM	3600 M⁻¹ s⁻¹	2500	–	–	–	–	–	–	Activity [7]: 5%
CC1(C)S[C@@H]2[C@H](NC(=O)[C@H](N)c3ccccc3)C(=O)N2[C@H]1C(=O)O [AMPICILLIN]	–	–	–	1 µg/mL (≈ 2.86 µM)	4100 µg/mL (≈ 11700 µM)	8190 µg/mL (≈ 23400 µM)	–	–	–	–
CO/N=C(\C(=O)N[C@@H]1C(=O)N2C(C(=O)O)=C(COC(C)=O)CS[C@H]12)c1csc(N)n1 [CEFOTAXIME]	–	–	–	0.06 µg/mL (≈ 0.132 µM)	8 µg/mL (≈ 17.6 µM)	16 µg/mL (≈ 35.1 µM)	0.6 µM/s	120 µM	78 s⁻¹	–
C[C@@H](O)[C@H]1C(=O)N2C(C(=O)O)=C(SCCNC=N)C[C@H]12 [IMIPENEM ANHYDROUS]	–	–	–	–	8 µg/mL (≈ 26.7 µM)	8 µg/mL (≈ 26.7 µM)	1 µM/s	19 µM	19 s⁻¹	–
O=C(Cc1cccs1)N[C@@H]1C(=O)N2C(C(=O)O)=C(/C=C/c3ccc([N+](=O)[O-])cc3[N+](=O)[O-])CS[C@H]12 [NITROCEFIN]	–	–	–	–	–	–	6.4 µM/s	5 µM	30 s⁻¹	–
CCN1CCN(C(=O)N[C@@H](C(=O)N[C@@H]2C(=O)N3[C@@H]2SC(C)(C)[C@@H]3C(=O)O)c2ccccc2)C(=O)C1=O [PIPERACILLIN]	–	–	–	2 µg/mL (≈ 3.86 µM)	1020 µg/mL (≈ 1980 µM)	1020 µg/mL (≈ 1980 µM)	1.1 µM/s	16 µM	17 s⁻¹	–
